Reference: ChEMBL document CHEMBL1129333, “Synthesis and biological activities of flavonoid derivatives as A3 adenosine receptor antagonists” (J Med Chem, 1996)
Each block holds one compound with its values, some of them ahead of it.

Experiments:
[1] = target: T1, Adenosine receptor A1 (Rattus norvegicus) (UniProt P25099); assay: Percent displacement against Adenosine A1 receptor in rat brain membranes using [3H]PIA at 10e-4 M; type: cell membranes
T1 sequence (whole entry): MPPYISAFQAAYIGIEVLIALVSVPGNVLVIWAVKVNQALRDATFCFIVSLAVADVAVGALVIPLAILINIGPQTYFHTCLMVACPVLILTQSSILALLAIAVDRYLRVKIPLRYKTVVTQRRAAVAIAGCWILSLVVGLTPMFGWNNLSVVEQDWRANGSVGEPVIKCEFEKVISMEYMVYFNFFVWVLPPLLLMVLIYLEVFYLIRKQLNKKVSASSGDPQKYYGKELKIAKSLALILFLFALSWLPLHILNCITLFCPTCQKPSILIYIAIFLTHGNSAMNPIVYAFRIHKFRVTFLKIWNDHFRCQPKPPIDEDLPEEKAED

[2] = target: T2, Adenosine A2 receptor (Rattus norvegicus) (UniProt P29276+P30543); assay: Percent inhibition against Adenosine A2 receptor in rat striatal membranes using [3H]-CGS- 21680; type: cell membranes; settings: Striatum, Membrane, concentration not given here
Summary of the method: (§1)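 Rat striatal membranes, prepared with adenosine deaminase (3 units/mL) including a 30 min, 30 °C preincubation, ADA also present during radioligand incubation; [3H]CGS 21680 displacement. Test compounds from DMSO stocks, final DMSO ≤1%, at least five concentrations spanning 3 orders of magnitude.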

[3] = system: Adenosine A1 receptor (Rattus norvegicus) / A3 receptor (Homo sapiens); assay: Ratio of binding affinities between rA1 and human A3.
[4] = target: T1, Adenosine receptor A1 (Rattus norvegicus); assay: Percentage inhibition against Adenosine A1 receptor in rat brain membranes using [3H]-PIA; type: cell membranes; design: concentration or dose not given beside the values; settings: concentration not given here
[5] = target: T2, Adenosine A2 receptor (Rattus norvegicus); assay: Percent displacement at 10e-4 M against Adenosine A2 receptor in rat striatal membranes using [3H]-CGS- 21680; type: cell membranes; settings: Striatum, Membrane; summary of the method: as §1
Adenosine receptor A3 [6] = target: T3, Adenosine receptor A3 (Homo sapiens, UniProt P0DMS8); assay: Binding affinity against human adenosine A3 receptor in HEK293 cells using [125I]AB-MECA […] radioligand.; type: cell-based
T3 sequence (P0DMS8 whole entry): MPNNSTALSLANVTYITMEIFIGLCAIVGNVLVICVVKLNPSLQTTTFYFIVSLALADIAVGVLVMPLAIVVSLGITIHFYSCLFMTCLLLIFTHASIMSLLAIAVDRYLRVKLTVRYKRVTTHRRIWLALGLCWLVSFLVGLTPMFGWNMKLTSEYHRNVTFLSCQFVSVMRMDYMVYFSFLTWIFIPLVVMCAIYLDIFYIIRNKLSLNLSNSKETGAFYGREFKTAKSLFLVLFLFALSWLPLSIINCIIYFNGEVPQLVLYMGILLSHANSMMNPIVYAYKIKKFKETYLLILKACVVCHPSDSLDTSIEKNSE

Adenosine A2 receptor = Adenosine A2 receptor (Rattus norvegicus, UniProt P29276+P30543); assay: Binding affinity at Adenosine A2 receptor in rat striatal membranes by [3H]-CGS- 21680 displacement.; type: cell membranes, Striatum, Membrane; summary of the method: as §1
[7] = target: T1, Adenosine receptor A1 (Rattus norvegicus); assay: Percent inhibition at 10e-4 M against Adenosine A1 receptor in rat brain membranes using [3H]-PIA; type: cell membranes
[8] = target: T4, Adenosine receptor A3 (Rattus norvegicus) (UniProt P28647); assay: (§2) Binding affinity for [125I]AB-MECA against rat Adenosine A3 receptor; settings: concentration not given here
T4 sequence (whole entry): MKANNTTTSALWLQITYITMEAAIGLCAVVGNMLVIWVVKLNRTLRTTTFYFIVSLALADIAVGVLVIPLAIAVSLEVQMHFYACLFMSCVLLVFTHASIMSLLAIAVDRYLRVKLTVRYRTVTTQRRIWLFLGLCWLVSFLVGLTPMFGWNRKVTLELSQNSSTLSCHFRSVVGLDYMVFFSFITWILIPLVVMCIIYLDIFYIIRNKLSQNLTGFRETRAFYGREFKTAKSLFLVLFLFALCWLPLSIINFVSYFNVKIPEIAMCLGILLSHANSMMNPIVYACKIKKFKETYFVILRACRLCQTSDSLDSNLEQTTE

[9] = target: Adenylate cyclase type 2 (Rattus norvegicus) (UniProt P26769); assay: Percent inhibition against adenylyl cyclase was measured using IB-MECA […] at 10E-6; type: functional; settings: concentration not given here
Sequence of Adenylate cyclase type 2 (Rattus norvegicus) (P26769 whole entry): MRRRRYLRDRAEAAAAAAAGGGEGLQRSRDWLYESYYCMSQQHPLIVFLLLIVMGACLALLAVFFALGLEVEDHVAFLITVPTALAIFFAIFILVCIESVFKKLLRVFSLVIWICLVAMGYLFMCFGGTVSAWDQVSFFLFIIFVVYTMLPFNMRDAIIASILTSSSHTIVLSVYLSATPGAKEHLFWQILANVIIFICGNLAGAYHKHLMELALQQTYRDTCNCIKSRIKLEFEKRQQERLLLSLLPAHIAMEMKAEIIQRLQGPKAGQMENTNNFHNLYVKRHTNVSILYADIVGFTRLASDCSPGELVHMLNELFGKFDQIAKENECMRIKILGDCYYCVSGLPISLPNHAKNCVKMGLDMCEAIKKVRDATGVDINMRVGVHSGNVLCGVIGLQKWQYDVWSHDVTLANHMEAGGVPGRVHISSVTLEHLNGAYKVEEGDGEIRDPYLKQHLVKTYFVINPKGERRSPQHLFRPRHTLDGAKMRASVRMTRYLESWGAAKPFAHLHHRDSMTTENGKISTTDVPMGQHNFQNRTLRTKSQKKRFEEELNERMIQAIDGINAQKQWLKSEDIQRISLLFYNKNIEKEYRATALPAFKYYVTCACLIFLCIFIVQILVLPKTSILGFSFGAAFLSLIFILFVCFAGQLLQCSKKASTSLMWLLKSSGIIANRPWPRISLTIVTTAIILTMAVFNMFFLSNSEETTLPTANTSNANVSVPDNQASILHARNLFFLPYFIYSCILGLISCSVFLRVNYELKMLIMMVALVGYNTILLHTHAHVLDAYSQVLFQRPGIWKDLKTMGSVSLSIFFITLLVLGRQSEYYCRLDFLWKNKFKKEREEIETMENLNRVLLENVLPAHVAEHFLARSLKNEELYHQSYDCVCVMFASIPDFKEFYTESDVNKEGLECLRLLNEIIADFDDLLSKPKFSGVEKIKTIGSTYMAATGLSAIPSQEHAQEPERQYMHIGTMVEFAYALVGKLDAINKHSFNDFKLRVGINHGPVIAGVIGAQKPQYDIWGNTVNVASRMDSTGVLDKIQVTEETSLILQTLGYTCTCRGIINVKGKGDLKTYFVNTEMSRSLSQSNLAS
Summary of the method: (§3)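 Membranes from CHO cells stably expressing rat A3 receptor (grown in F-12, 10% FBS, 37 °C, 5% CO2); [α-32P]ATP added with 1 μM forskolin and papaverine as phosphodiesterase inhibitor.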

[10] = target: Adenylate cyclase type 2 (Rattus norvegicus) (UniProt P26769); assay: Percent inhibition against adenylyl cyclase was measured using IB-MECA […] at 10E-7; type: functional; settings: concentration not given here; summary of the method: as §3
Adenosine receptor A3 [11] = target: T5, Adenosine receptor A3 (Rattus norvegicus, UniProt P28647); assay: as §2
T5 sequence (P28647 whole entry): T4 sequence (whole entry)

Adenosine receptor A1 = target: T6, Adenosine receptor A1 (Rattus norvegicus, UniProt P25099); assay: Binding affinity at Adenosine A1 receptor in rat brain membranes by [3H]PIA displacement.; type: cell membranes
T6 sequence (P25099 whole entry): T1 sequence (whole entry)

[12] = target: T2, Adenosine A2 receptor (Rattus norvegicus); assay: Percentage inhibition against Adenosine A2 receptor in rat striatal membranes using [3H]-CGS- 21680; type: cell membranes; settings: Striatum, Membrane, concentration not given here; summary of the method: as §1
[13] = target: T7, Adenosine receptor A3 (Homo sapiens) (UniProt P0DMS8); assay: Binding affinity against human Adenosine A3 receptor in HEK293 cells using [125I]AB-MECA […]; type: cell-based
T7 sequence (whole entry): T3 sequence (P0DMS8 whole entry)
Summary of the method: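 Membranes of HEK-293 cells stably expressing human A3 receptor (0.3 mg protein/mL) in 50 mM Tris, 10 mM Mg2+, 1 mM EDTA, pH 8.0, with 0.3 nM [125I]AB-MECA final. Duplicate 1 h incubations at 25 °C, filtration over GF/B, gamma counting; nonspecific binding with 100 μM (R)-PIA; DMSO ≤1%.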

SMILES: COc1c2ccoc2cc2oc(C=O)cc(=O)c12
- Displacement [1]: < 10%
- inhibition [2]: 25%
- Ratio [3]: > 2

SMILES: O=c1cc(-c2ccccc2)oc2ccc(Cl)cc12
- inhibition [4]: 28%
- Displacement [5]: < 10%

SMILES: CCOc1ccc(-c2oc3cc(OCC)cc(OCC)c3c(=O)c2OCC)c(OCC)c1
- Ki (Adenosine A2 receptor): 26.8 µM

SMILES: O=S(=O)(c1cccc2cnccc12)N1CCNCC1
- Ki (Adenosine receptor A3 [6]): 25 µM

SMILES: COc1ccc2c(c1)C(=O)[C@H](O)[C@@H](/C=C/c1ccccc1)O2 (relative stereo)
- Displacement [7]: < 10%
- inhibition [8]: 43%
- inhibition [9]: 39.2%
- inhibition [10]: 25.9%
- Displacement [5]: < 10%
- Ratio [3]: > 8

SMILES: O=C1CC(c2ccc(O)cc2)Oc2ccccc21 (stereo unspecified) [4'-HYDROXY-FLAVANONE]
- Ki (Adenosine receptor A1): 11.5 µM
- Ki (Adenosine receptor A3 [6]): 42.8 µM
- inhibition [12]: 35%

SMILES: COc1c2ccoc2cc2oc(/C=C/c3ccccc3)cc(=O)c12
- Ki (Adenosine A2 receptor): 11.5 µM
- Ratio [3]: 0.37

SMILES: OC12CCCCC1=Nc1ccccc12 (stereo unspecified)
- Ki (Adenosine receptor A3 [6]): 22 µM

SMILES: C=C1C(C)C2C(Cc3ccccc3)NC(=O)C23C(OC(C)=O)/C=C\C(C)(O)CC(C)C/C=C/C3C1O (stereo unspecified)
- Ki (Adenosine receptor A3 [6]): 23 µM

SMILES: O=C1CC(c2ccccc2O)Oc2ccccc21 (stereo unspecified) [2'-HYDROXY-FLAVANONE]
- Ki (Adenosine A2 receptor): 17.6 µM

SMILES: COc1ccc(-c2oc3cc(OC)cc(OC)c3c(=O)c2OC)c(OC)c1
- Ki (Adenosine A2 receptor): 46.7 µM

SMILES: CSc1sc(C(=O)NN)c2c1C=CCC2
- Ki (Adenosine receptor A3 [6]): 13 µM

SMILES: O=c1ccnc2ccccn12
- Ki (Adenosine receptor A3 [6]): 48 µM

SMILES: CCOc1c2ccoc2cc2oc(/C=C/C=C/c3ccccc3)cc(=O)c12
- Displacement [1]: < 10%
- Ki (Adenosine receptor A3 [6]): 45.5 µM
- Ki (Adenosine A2 receptor): 167 µM
- Ratio [3]: > 4

SMILES: OCCN(CCO)C1=NC(N2CCCCC2)c2nc(N(CCO)CCO)nc(N3CCCCC3)c2N1 (stereo unspecified)
- Ki (Adenosine receptor A3 [6]): 19 µM

SMILES: COc1c2ccoc2cc2oc(C)cc(=O)c12 [VISNAGIN]
- Ki (Adenosine A2 receptor): 42.4 µM
- inhibition [4]: 36%

SMILES: O=c1c(O)c(-c2ccc(O)cc2O)oc2cc(O)cc(O)c12 [MORIN]
- Ki (Adenosine A2 receptor): 17.3 µM

Second part, the compound after the results:

- Ki (Adenosine receptor A3 [6]): 0.741 µM
- Ki (Adenosine A2 receptor): 54.5 µM
- inhibition [4]: 15%
- Ratio [3]: > 100
SMILES: O=c1c(Cl)c(-c2ccccc2)oc2ccc(Cl)cc12

- Ki (Adenosine receptor A3 [11]): 12.3 µM
- inhibition [9]: 40.9%
- inhibition [10]: 21.2%
- Ki (Adenosine A2 receptor): 33.8 µM
SMILES: CCOc1c2ccoc2cc2oc(/C=C/c3ccccc3)cc(=O)c12

- Ki (Adenosine receptor A3 [6]): 5.24 µM
- inhibition [4]: 37%
- Displacement [5]: < 10%
SMILES: Cc1cc(C)c(-c2oc3ccc(Cl)cc3c(=O)c2Cl)c(C)c1

- Ki (Adenosine receptor A1): 9.09 µM
- Ki (Adenosine receptor A3 [6]): 4.59 µM
- Displacement [5]: < 10%
SMILES: COc1cc2oc(-c3ccc(O)cc3O)c(CC=C(C)C)c(=O)c2c(O)c1/C=C/C(C)C [ARTOCARPIN]

- Displacement [1]: < 10%
- Displacement [13]: < 10%
- Displacement [5]: < 10%
SMILES: COc1c2ccoc2cc2oc(/C=C/C=C/c3ccccc3)cc(=O)c12

- Ki (Adenosine receptor A3 [6]): 28 µM
SMILES: Nc1nc2ncc(NCc3ccc(C(=O)NC(CCC(=O)O)C(=O)O)cc3)nc2c(=O)[nH]1 (stereo unspecified)

- Displacement [1]: < 10%
- Displacement [5]: < 10%
- Ratio [3]: > 40
SMILES: CCOc1ccc(-c2oc3cc(OCC)cc(O)c3c(=O)c2OCC)c(OCC)c1

- Ki (Adenosine A2 receptor): 6.45 µM
SMILES: COc1cc(OC)c2c(=O)c(OC)c(-c3ccccc3)oc2c1

- Ki (Adenosine receptor A3 [11]): 18.2 µM
- inhibition [9]: 19.1%
- inhibition [10]: 2.2%
- Ki (Adenosine A2 receptor): 3.31 µM
SMILES: CCOc1cc(OCC)c2c(=O)c(OCC)c(-c3ccccc3)oc2c1

- Ki (Adenosine receptor A1): 2.48 µM
- Ki (Adenosine receptor A3 [6]): 11.5 µM
- Ki (Adenosine A2 receptor): 25.1 µM
SMILES: O=c1c(Cl)c(-c2ccccc2)oc2ccccc12

- Ki (Adenosine A2 receptor): 35.6 µM
SMILES: COc1cc(O)c2c(c1)OC(c1ccc(O)cc1)CC2=O (stereo unspecified)

- Displacement [1]: < 10%
- Ki (Adenosine receptor A3 [6]): 9.18 µM
- Displacement [5]: < 10%
- Ratio [3]: > 20
SMILES: COc1c2ccoc2cc2oc(/C=N/c3ccccc3)cc(=O)c12

- Ratio [3]: 3.5
SMILES: CCCOc1cc(OCCC)c2c(=O)c(OCCC)c(-c3ccccc3)oc2c1

- Ki (Adenosine receptor A1): 91.9 µM
- inhibition ([13]; concentration not given here): 27%
- Displacement [5]: < 10%
- Ratio [3]: < 1
SMILES: O=C1c2ccccc2OC(c2ccccc2O)C1O (stereo unspecified)

- Ki (Adenosine A2 receptor): 3.45 µM
SMILES: O=c1cc(-c2ccccc2)oc2ccccc12 [FLAVONE]

- Displacement [5]: < 10%
- Ratio [3]: 0.15
SMILES: COc1cc(OC)c(-c2oc3ccccc3c(=O)c2O)c(OC)c1

- Ki (Adenosine A2 receptor): 0.966 µM
SMILES: O=c1c(O)c(-c2ccccc2)oc2cc(O)cc(O)c12 [GALANGIN]

- Ki (Adenosine A2 receptor): 63.8 µM
SMILES: CCOc1cc(O)c2c(=O)c(OCC)c(-c3ccccc3)oc2c1
